Measured values taken from ChEMBL document CHEMBL1135651 (J Med Chem, 2002).
pIC50: −log10 of the molar value. The source made the active and inactive calls. No cut-off for these calls is given here.

Experiments:
[1] = molecular target: T1, Prostaglandin G/H synthase 1 (Homo sapiens, UniProt P23219); test: The inhibitory activity against cyclooxygenase Prostaglandin G/H synthase 1 measured as TXB2 production after blood coagulation using human Whole blood assay: NI means no inhibition
Procedure, shortened: (§1)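 Human whole blood; COX-1 activity read as TXB2 produced during blood coagulation. Each drug run in triplicate over 100 to 0.01 μM. IC50 calculated from the concentration series. No inhibition at 100 μM recorded as ni.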

Rattus norvegicus [2] = test: The percentage growth of paw after injection of carrageneen at a dose of 10 mg/kg dose; assay type: functional
Procedure, shortened: (§2)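 Wistar rats (250 g) given drug intraperitoneally, 10 or 30 mg/kg, from a 10 mg/mL DMSO solution. After 1 h, 0.1 mL 1% lambda carrageenan was injected into the right hind paw plantar region. At 3 h, rats were euthanized with nembutal (100 mg/kg) and paws cut at the ankle. Swelling was taken as % weight increase over the control paw. Mean ± SD, n = 6.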

Rattus norvegicus [3] = test: The percentage growth of paw after injection of carrageneen at a dose of 30 mg/kg dose; assay type: functional; procedure, shortened: as §2
[4] = molecular target: T1, Prostaglandin G/H synthase 1; test: The inhibitory activity against Prostaglandin G/H synthase 1 measured as TXB2 production after blood coagulation using human Whole blood assay
Rattus norvegicus [5] = test: The percentage growth of paw after injection of carrageneen at a dose of 30 mg/kg dose; Toxic; assay type: functional, organism-based; design: dose 30 mg/kg; procedure, shortened: as §2
[6] = molecular target: T2, Prostaglandin G/H synthase 2 (Homo sapiens, UniProt P35354); test: The inhibitory activity against cyclooxygenase Prostaglandin G/H synthase 2 (COX-2) measured as PGE-2 production after stimulation by lipopolysaccharide (LPS) using human Whole blood assay
T2 sequence (P35354 whole entry): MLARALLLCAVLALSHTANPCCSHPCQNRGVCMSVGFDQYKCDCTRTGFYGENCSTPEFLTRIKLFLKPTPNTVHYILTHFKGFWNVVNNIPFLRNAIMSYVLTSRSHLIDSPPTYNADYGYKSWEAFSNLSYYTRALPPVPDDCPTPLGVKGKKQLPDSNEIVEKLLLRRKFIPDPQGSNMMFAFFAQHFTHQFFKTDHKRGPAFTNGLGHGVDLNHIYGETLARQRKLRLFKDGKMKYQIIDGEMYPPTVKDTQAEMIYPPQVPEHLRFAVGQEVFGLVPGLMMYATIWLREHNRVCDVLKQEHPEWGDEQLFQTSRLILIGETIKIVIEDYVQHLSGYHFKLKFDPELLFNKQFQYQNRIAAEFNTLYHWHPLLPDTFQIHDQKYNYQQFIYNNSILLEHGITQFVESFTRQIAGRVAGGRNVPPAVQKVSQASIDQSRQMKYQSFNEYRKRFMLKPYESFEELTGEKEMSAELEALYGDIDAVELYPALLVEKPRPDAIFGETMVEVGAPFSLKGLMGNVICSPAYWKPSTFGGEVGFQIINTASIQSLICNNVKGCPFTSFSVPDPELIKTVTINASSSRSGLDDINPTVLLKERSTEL

[7] = molecular target: T1, Prostaglandin G/H synthase 1; test: The inhibitory activity against Prostaglandin G/H synthase 1 measured as TXB2 production after blood coagulation using human Whole blood assay: NI means no inhibition; procedure, shortened: as §1
[8] = molecular target: T3, Prostaglandin G/H synthase 2 (Homo sapiens) (UniProt P35354); test: The inhibitory activity against cyclooxygenase Prostaglandin G/H synthase 2 (COX-2) measured as PGE-2 production after stimulation by lipopolysaccharide (LPS) using human Whole blood assay:NI means no inhibition
T3 sequence (whole entry): T2 sequence (P35354 whole entry)

T1 sequence (P23219 whole entry): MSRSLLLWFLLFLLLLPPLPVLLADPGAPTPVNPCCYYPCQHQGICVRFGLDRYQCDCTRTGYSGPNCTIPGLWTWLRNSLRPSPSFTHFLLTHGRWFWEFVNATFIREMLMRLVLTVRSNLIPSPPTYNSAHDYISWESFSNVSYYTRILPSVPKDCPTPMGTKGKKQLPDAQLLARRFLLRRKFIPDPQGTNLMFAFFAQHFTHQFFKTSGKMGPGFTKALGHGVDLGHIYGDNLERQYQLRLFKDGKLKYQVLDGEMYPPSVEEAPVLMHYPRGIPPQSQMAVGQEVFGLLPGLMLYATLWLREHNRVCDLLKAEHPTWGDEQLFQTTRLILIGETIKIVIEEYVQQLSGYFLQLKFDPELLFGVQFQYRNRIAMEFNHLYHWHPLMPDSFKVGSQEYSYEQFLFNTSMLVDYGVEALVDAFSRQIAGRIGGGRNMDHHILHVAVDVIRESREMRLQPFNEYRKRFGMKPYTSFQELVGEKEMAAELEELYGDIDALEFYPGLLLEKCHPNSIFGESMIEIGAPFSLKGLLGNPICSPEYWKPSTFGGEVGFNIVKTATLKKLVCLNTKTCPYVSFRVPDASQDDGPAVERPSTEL

Row | Structure (SMILES) | Growth (Rattus norvegicus [2]) [%] | Growth (Rattus norvegicus [3]) [%] | also measured
1 | CN(c1ccc([N+](=O)[O-])cc1Oc1ccccc1)S(C)(=O)=O | 84.6 | 65.6 | NI [1]: inactive
2 | CS(=O)(=O)Nc1ccncc1Oc1ccccc1 | – | – | pIC50 [4]: 5.31; Growth (Rattus norvegicus [5]): Toxic; pIC50 [6]: 4.43
3 | CS(=O)(=O)Nc1cccnc1Oc1ccccc1 | – | – | inhibition [7]: inactive; inhibition [8]: inactive
4 | O=S(=O)(Nc1ccncc1Oc1ccccc1)C(F)(F)F | 74.7 | 54.1 | –
5 | CS(=O)(=O)Nc1ccc([N+](=O)[O-])cc1Oc1ccccc1 [NIMESULIDE] | 58 | 54 | –
